Assay results published in PMC3124385 (Clinical pharmacology and therapeutics, 2011).
Where two headings read alike, the source gives them in different places. Starred links: 1 amine or outer side, 2 acyl side, 3 side chain; linkers in the order of their positions; H or OH if unused. Positions of bridges follow the written chain, without caps; N, C: chain ends. Non-standard residues stand in square brackets, D forms with d. Residues, ends and D or L forms follow the SMILES beside them. *: point of attachment. pTerphenylCO(4''-OnC5H11) = CCCCCOc1ccc(-c2ccc(-c3ccc(C(=O)*)cc3)cc2)cc1; Orn(4R-OH,5R-OH) = O=C([C@H](C[C@@H](O)[C@@H](O)N[*:3])N[*:1])[*:2]; hTyr(3S-OH,4S-OH) = N[C@H](C(=O)O)[C@H](O)[C@@H](O)c1ccc(O)cc1; Pro(3S-OH,4S-Me) = C[C@H]1CN[C@H](C(=O)O)[C@H]1O; Hyp = O=C(O)[C@@H]1C[C@@H](O)CN1

Legend:
[1] = type: in vivo, human; details: for C24 LD, trough (24 h) concentration after the loading dose / Cmax LD, maximum concentration after loading dose: after 3 mg/kg IV loading dose, day 1, plasma LC-MS/MS
Summary of the method: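 IV infusion over 60 min (≤1.1 mg/min): 3 mg/kg loading dose day 1, then 1.5 mg/kg daily up to day 5. Infants got a 20% alcohol-based form and neonates an alcohol-free water-for-injection form. Venous plasma drawn day 1 (predose, end-infusion, 20–24 h) and days 3–5 (predose to 18–24 h), kept at −80°C, assayed by LC-MS/MS (0.05–20.0 μg/ml). Noncompartmental analysis of doses 3–5; AUC by linear trapezoidal rule; CL = dose/AUC.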

[2] = Safety: adverse events and clinical laboratory tests in infants and neonates; type: in vivo, human
[3] = ref [12], cited from earlier work
[4] = ref [10], cited from earlier work
[5] = system: cytochrome P450 enzymatic system; details: ref [10]; cited from earlier work

CCCCCOc1ccc(-c2ccc(-c3ccc(C(=O)N[C@H]4C[C@@H](O)[C@@H](O)NC(=O)[C@@H]5[C@@H](O)[C@@H](C)CN5C(=O)[C@H]([C@@H](C)O)NC(=O)[C@H]([C@H](O)[C@@H](O)c5ccc(O)cc5)NC(=O)[C@@H]5C[C@@H](O)CN5C(=O)[C@H]([C@@H](C)O)NC4=O)cc3)cc2)cc1 [anidulafungin, Anidulafungin] ({pTerphenylCO(4''-OnC5H11)}-[Orn(4R-OH,5R-OH)]T[Hyp][hTyr(3S-OH,4S-OH)]T[Pro(3S-OH,4S-Me)]; lactam 1-C)
drug accumulation after multiple anidulafungin doses ([1]; comparing trough concentrations after the loading dose and those obtained after multiple doses): not apparent
Cmax ([1]; human, plasma, iv, 1.5 mg/kg): 4200 ng/mL
Cmax ([1]; human, plasma, iv, 3 mg/kg): 5000 ng/mL
level at 24 h ([1]; human, plasma, iv, 3 mg/kg): 2100 ng/mL
trend in weight-adjusted clearance (CLss) with changes in postmenstrual age ([1]; scatter plot, Figure 3, neonates and infants): No trend was observed
C24 LD, trough (24 h) concentration after the loading dose ([1]; subject 4, neonate): 2.1 µg/mL
Cmax LD, maximum concentration after loading dose ([1]; subject 4, neonate): 4000 ng/mL
C24 LD, trough (24 h) concentration after the loading dose ([1]; subject 6, neonate): 3.2 µg/mL
Cmax LD, maximum concentration after loading dose ([1]; subject 6, neonate): 5900 ng/mL
C24 LD, trough (24 h) concentration after the loading dose ([1]; subject 8, neonate): 1.9 µg/mL
Cmax LD, maximum concentration after loading dose ([1]; subject 8, neonate): 4900 ng/mL
C24 LD, trough (24 h) concentration after the loading dose ([1]; subject 9, infant): 2.3 µg/mL
Cmax LD, maximum concentration after loading dose ([1]; subject 9, infant): 7100 ng/mL
C24 LD, trough (24 h) concentration after the loading dose ([1]; subject 10, infant): 2.4 µg/mL
Cmax LD, maximum concentration after loading dose ([1]; subject 10, infant): 5000 ng/mL
C24 LD, trough (24 h) concentration after the loading dose ([1]; subject 11, infant): 1.9 µg/mL
Cmax LD, maximum concentration after loading dose ([1]; subject 11, infant): 6800 ng/mL
subjects who experienced at least one adverse event ([2]; eight out of 15 subjects, neonates and infants): 53%
maximum bilirubin level during study drug administration ([2]; other infant with worsening hyperbilirubinemia, baseline 9.1 mg/dL): 10.4 mg/dL
AUCss of older children and adults ([3]; older children (1.5 mg/kg/day) and adults (100 mg/day)): 100000 ng·h/mL
half life in other pediatric patients ([3]; other pediatric patients): 20 to 24 h
hepatic metabolism [4, 11]: lacks significant hepatic metabolism
degradation in the blood [4]: undergoes chemical degradation in the blood
renal clearance [4]: not renally cleared
metabolism by the cytochrome P450 enzymatic system [5]: not metabolized by the cytochrome P450 enzymatic system
